# Experimental data gathered from unrelated publications.
# Lines come from different studies, so protocols differ.
# HTR1E: 5-hydroxytryptamine receptor 1E (HTR1E, Homo sapiens, UniProt P28566)
# BACE1: Beta-secretase 1 (BACE1, Homo sapiens, UniProt P56817)
SMILES,target,test,quantity,value
CC(N)Cc1c[nH]c2ccc(OCc3cccs3)cc12 (stereo not drawn),HTR1E,"G protein activation, agonist, BRET",EC50,3.99 µM
CC[C@H](C)[C@H](NC(=O)[C@H](CO)NC(=O)CNC(=O)[C@@H](NC(=O)[C@@H](NC(=O)[C@@H](NC(=O)CN)[C@@H](C)O)C(C)C)[C@@H](C)O)C(=O)N[C@@H](CC(C)C)C(=O)N[C@H](C(=O)N1CCC[C@H]1C(=O)N[C@H](C(=O)N[C@@H](CC(=O)O)C(=O)N[C@@H](Cc1ccc(O)cc1)C(=O)NCC(=O)N[C@H]1CSSC[C@@H](C(=O)N[C@@H](CO)C(=O)N[C@H](C(=O)N[C@@H](C)C(=O)N[C@@H](CCSC)C(=O)N[C@@H](Cc2ccc(O)cc2)C(=O)NCC(=O)NCC(=O)N[C@H](C(=O)N[C@H](C(=O)N[C@@H](CC(=O)O)C(=O)N2CCC[C@H]2C(=O)N[C@H](C(=O)N[C@@H](CCCNC(=N)N)C(=O)N[C@@H](Cc2ccccc2)C(=O)N2CCC[C@H]2C(=O)N[C@@H](CC(N)=O)C(=O)N[C@@H](C)C(=O)N[C@@H](Cc2c[nH]c3ccccc23)C(=O)N[C@@H](CCCNC(=N)N)C(=O)N[C@@H](CCC(=O)O)C(=O)N[C@@H](CC(C)C)C(=O)O)[C@@H](C)CC)[C@@H](C)CC)C(C)C)C(C)C)NC(=O)[C@H](CC(C)C)NC(=O)[C@H](Cc2ccccc2)NC(=O)[C@@H]2CCCN2C(=O)[C@H](CC(N)=O)NC(=O)[C@H](Cc2ccccc2)NC1=O)[C@@H](C)CC)[C@@H](C)O,"Neutrophil elastase (ELANE, Homo sapiens, UniProt P08246)","enzyme activity, inhibitor",IC50,> 100 µM
COC(=O)c1cc(N(C)C(=O)c2ccn3ncc(-c4ccc(C(=O)O)cc4)c3c2)ccc1Cl,"Wee1-like protein kinase (WEE1, Homo sapiens, UniProt P30291)","enzyme activity, inhibitor",IC50,> 30 µM
O=C(O)C(F)(F)C(F)(F)C(F)(F)C(F)(F)C(F)(F)C(F)(F)C(F)(F)F,"Aldo-keto reductase family 1 member C4 (AKR1C4, Homo sapiens, UniProt P17516)","enzyme activity, inhibitor",IC50,≥ 50 µM
Cc1c2oc3c(C)ccc(C(=O)N[C@@H]4C(=O)N[C@H](C(C)C)C(=O)N5CCC[C@H]5C(=O)N(C)CC(=O)N(C)[C@@H](C(C)C)C(=O)O[C@@H]4C)c3nc-2c(C(=O)N[C@@H]2C(=O)N[C@H](C(C)C)C(=O)N3CCC[C@H]3C(=O)N(C)CC(=O)N(C)[C@@H](C(C)C)C(=O)O[C@@H]2C)c(N)c1=O,"Palmitoyl-protein thioesterase 1 (Homo sapiens, UniProt P50897)","binding, MST",Kd,0.235 µM
CSc1ccc(C=NNC(=O)c2cc(-c3cn(C)c4ccccc34)on2)cc1,BACE1,"enzyme activity, inhibitor, FRET",IC50,> 100 µM
CCN(CC)C(=O)N[C@H]1C[C@@H]2c3cccc4[nH]cc(c34)C[C@H]2N(C)C1,HTR1E,"G protein activation, agonist, BRET",EC50,1.81 µM
Cn1cc(-c2cc(C(=O)NN=Cc3cccc([N+](=O)[O-])c3)no2)c2ccccc21,BACE1,"enzyme activity, inhibitor, FRET",IC50,> 100 µM
CNC(=O)c1ccc(-c2cnn3ccc(C(=O)N(C)c4ccc(Cl)c(C(=O)OC)c4)cc23)cc1,"Non-receptor tyrosine-protein kinase TYK2 (TYK2, Homo sapiens, UniProt P29597)","enzyme activity, inhibitor",IC50,> 30 µM
